Source: ChEMBL document CHEMBL1147411, “7-Hydroxynaphthalen-1-yl-urea and -amide antagonists of human vanilloid receptor 1” (Bioorg Med Chem Lett, 2004)

Experiments:
[1] = molecular target: T1, Transient receptor potential cation channel subfamily V member 1 (Homo sapiens, UniProt Q8NER1); assay: Functional antagonistic activity against human vanilloid receptor subtype 1 in HEK293 cell […] as inhibition of agonist-induced increases in intracellular [Ca2+] levels; assay type: cell-based
Outline: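 Fluo-3/AM-loaded hVR1/HEK cells were read by FLIPR. Cells were incubated with compound, then challenged with capsaicin at a concentration giving ~80% maximal response. IC50 came from the inhibition of the capsaicin-induced Ca2+ rise.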

[2] = molecular target: T1, Transient receptor potential cation channel subfamily V member 1; assay: Binding affinity towards cloned human vanilloid receptor subtype 1 in HEK293 cell membranes using [3H]RTX as radioligand
Outline: (§1)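 Human VR1 stably expressed in HEK293 cells. Membranes were made by homogenizing, spinning at 3000 rpm for 10 min, and spinning the supernatant at 18,000 rpm for 20 min. Binding was 60 min at 37 °C with 0.3–0.6 nM [3H]-RTX in HEPES buffer pH 7.4. Samples were ice-cooled, given α-acid glycoprotein, centrifuged, and the pellet counted. Nonspecific binding used 200 nM unlabeled RTX. Percent inhibition calculated; Ki by Cheng–Prusoff.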

[3] = molecular target: T1, Transient receptor potential cation channel subfamily V member 1; assay: Displacement of [3H]RTX binding to human vanilloid receptor subtype 1 expressed in HEK293 cell membranes at 10 uM; outline: as §1
[4] = molecular target: T1, Transient receptor potential cation channel subfamily V member 1; assay: Displacement of [3H]-RTX binding to human vanilloid receptor subtype 1 expressed in HEK293 cell membranes (inactive); outline: as §1
[5] = molecular target: T1, Transient receptor potential cation channel subfamily V member 1; assay: Increased [Ca2+] influx in HEK293 cell […] human vanilloid receptor subtype 1 (inactive); assay type: functional, cell-based
Outline: (§2)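 hVR1/HEK cells on poly-D-lysine-coated plates were loaded with Fluo-3/AM for 1 h after 2 days. Cells received single compound concentrations, and intracellular Ca2+ was read by FLIPR for 3 min. Capsaicin was then added at […] final to fully activate VR1.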

[6] = molecular target: T1, Transient receptor potential cation channel subfamily V member 1; assay: Increased [Ca2+] influx in HEK293 cell […] human vanilloid receptor subtype 1; assay type: functional, cell-based; outline: as §2

T1 sequence (Q8NER1 whole entry): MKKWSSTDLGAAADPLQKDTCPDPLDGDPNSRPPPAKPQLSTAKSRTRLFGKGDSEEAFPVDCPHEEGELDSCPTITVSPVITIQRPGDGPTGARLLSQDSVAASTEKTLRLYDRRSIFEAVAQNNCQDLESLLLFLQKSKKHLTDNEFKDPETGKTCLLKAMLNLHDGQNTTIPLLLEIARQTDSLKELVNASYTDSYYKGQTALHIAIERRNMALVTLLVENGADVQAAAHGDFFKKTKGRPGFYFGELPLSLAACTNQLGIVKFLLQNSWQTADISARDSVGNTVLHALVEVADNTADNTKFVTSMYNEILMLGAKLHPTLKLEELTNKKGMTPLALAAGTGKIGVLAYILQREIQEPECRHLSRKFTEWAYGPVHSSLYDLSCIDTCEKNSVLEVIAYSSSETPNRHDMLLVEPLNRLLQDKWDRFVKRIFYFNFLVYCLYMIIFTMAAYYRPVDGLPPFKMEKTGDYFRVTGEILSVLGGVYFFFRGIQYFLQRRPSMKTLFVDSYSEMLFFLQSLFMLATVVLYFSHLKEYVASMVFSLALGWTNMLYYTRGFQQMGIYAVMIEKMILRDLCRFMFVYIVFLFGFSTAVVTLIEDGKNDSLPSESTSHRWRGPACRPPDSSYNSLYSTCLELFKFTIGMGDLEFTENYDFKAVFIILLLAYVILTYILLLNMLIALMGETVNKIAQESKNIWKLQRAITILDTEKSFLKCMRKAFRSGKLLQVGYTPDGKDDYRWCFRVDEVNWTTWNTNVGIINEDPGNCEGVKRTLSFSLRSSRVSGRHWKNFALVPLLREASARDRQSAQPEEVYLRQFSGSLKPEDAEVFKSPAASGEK

Row | IC50 [1] [nM] | Ki [2] [nM] | Compound | further results
1 | 100 | 120 | Oc1cc2c(cc1O)CN(C(=S)NCCc1ccc(Cl)cc1)CCC2 [CAPSAZEPINE] | –
2 | 15 | 2 | O=C(NCc1ccc(Cl)c(Cl)c1)Nc1cccc2ccc(O)cc12 | –
3 | 45 | – | O=C(NCc1ccccc1)Nc1cccc2ccc(O)cc12 | –
4 | 90 | 1 | O=C(NCCc1ccc(Cl)c(Cl)c1)Nc1cccc2ccc(O)cc12 | –
5 | – | 7 | O=C(NCc1ccc(F)c(F)c1)Nc1cccc2ccc(O)cc12 | –
6 | – | 4 | CC(NC(=O)Nc1cccc2ccc(O)cc12)c1ccc(C(F)(F)F)cc1 (stereo not drawn) | –
7 | 320 | – | O=C(Nc1cccc2ccc(O)cc12)c1ccc(Cl)cc1 | inhibition [3]: 28%
8 | – | – | CN(Cc1ccccc1)C(=O)Nc1cccc2ccc(O)cc12 | Ki [4]: > 10000 nM; IC50 [5]: > 10000 nM
9 | – | – | O=C(NCCSCc1cccc(C(F)(F)F)c1)N1CCSCC1 | EC50 [6]: 390 nM
10 | 4 | 1 | O=C(NCc1ccc(C(F)(F)F)cc1)Nc1cccc2ccc(O)cc12 | –
11 | 770 | – | O=C(Cc1ccc(Cl)c(Cl)c1)Nc1cccc2ccc(O)cc12 | –
12 | 26 | 2.1 | O=C(NCc1cccc(C(F)(F)F)c1)Nc1cccc2ccc(O)cc12 | –
13 | – | – | O=C(Nc1cccc2ccc(O)cc12)N(Cc1ccccc1)Cc1ccccc1 | IC50 [5]: > 10000 nM
14 | 6300 | – | O=C(Nc1cccc2ccc(O)cc12)Oc1ccccc1 | Ki [4]: > 10000 nM
15 | 27 | 1 | O=C(NCc1ccc(OC(F)(F)F)cc1)Nc1cccc2ccc(O)cc12 | –
16 | 17 | 4.6 | O=C(CCc1ccc(Cl)c(Cl)c1)Nc1cccc2ccc(O)cc12 | –
17 | 21 | 9.8 | O=C(CCc1ccc(Cl)cc1)Nc1cccc2ccc(O)cc12 | –
